Test results published in ChEMBL document CHEMBL1133533 (J Med Chem, 2000).

Columns and labels:
D(1A) dopamine receptor [1] = target: T1, D(1A) dopamine receptor (Bos taurus, UniProt Q95136); assay: Binding affinity against Dopamine receptor D1 from bovine striatal membranes using [3H]SCH-23390 as radioligand
Procedure, shortened: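 Bovine striatal membranes, 25 µg protein/tube, competing against [3H]SCH 23390 (Kd 0.27-0.32 nM). Eight concentrations in triplicate, 2-4 independent experiments. Sigmoid nonlinear fit gives IC50, converted to Ki by Cheng-Prusoff; reported as mean ± SEM.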

D(4) dopamine receptor [2] = target: T2, D(4) dopamine receptor (Homo sapiens, UniProt P21917); assay: Displacement of [3H]spiperone from human Dopamine receptor D4.4 expressed in CHO cells; assay type: cell-based
T2 sequence (P21917 whole entry): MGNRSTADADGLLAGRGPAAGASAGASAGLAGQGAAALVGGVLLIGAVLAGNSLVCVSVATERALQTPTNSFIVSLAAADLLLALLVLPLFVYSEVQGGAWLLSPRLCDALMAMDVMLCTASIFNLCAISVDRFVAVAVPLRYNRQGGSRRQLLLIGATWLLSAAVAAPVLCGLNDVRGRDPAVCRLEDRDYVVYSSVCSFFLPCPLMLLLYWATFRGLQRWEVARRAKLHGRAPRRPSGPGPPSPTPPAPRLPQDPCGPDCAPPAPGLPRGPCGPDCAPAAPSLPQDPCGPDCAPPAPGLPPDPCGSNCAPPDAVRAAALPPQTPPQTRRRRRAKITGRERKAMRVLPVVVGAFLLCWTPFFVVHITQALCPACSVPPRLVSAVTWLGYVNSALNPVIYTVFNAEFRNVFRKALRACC
Procedure, shortened: (§1)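 Membranes from CHO cells stably expressing human D2short, D3 or D4.4 receptor, 5-25 µg protein/tube, competing against [3H]spiperone. Eight concentrations in triplicate, 2-4 independent experiments. Sigmoid nonlinear fit gives IC50, converted to Ki by Cheng-Prusoff; reported as mean ± SEM; Hill slopes fit a one-site model.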

D(3) dopamine receptor = D(3) dopamine receptor (Homo sapiens, UniProt P35462); assay: Displacement of [3H]spiperone from human Dopamine receptor D3 expressed in CHO cells; assay type: cell-based; procedure, shortened: as §1
D(3) dopamine receptor, sequence (P35462 whole entry): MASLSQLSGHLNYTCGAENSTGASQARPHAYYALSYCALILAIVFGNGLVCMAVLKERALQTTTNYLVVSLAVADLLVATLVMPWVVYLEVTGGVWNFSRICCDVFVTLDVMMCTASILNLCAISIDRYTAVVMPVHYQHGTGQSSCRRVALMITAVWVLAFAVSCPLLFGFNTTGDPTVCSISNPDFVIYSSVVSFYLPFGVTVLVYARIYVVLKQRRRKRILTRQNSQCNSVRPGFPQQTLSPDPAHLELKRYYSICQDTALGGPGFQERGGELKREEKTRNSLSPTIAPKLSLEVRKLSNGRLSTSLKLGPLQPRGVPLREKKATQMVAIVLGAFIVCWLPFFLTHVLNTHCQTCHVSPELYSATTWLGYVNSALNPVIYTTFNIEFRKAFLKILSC

D(4) dopamine receptor [3] = target: T2, D(4) dopamine receptor; assay: (§2) Effective dose was measured by the stimulation of mitogenesis at dopamine D4.2 receptor; assay type: functional
Procedure, shortened: (§3)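 CHO10001A cells stably expressing human D4.2 receptor, seeded at 10 000 cells/well and grown 75 h in medium with 10% FCS. Cells rinsed with serum-free medium, then given seven concentrations (final 0.001-1000 nM) for 16-18 h. [3H]thymidine 0.25 µCi/well added for 2 h at 37 °C, then filter harvest and counting. Quadruplicates, 6 experiments, normalized mean curve; EC50 from mean curves.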

[4] = target: T3, D(4) dopamine receptor (Homo sapiens) (UniProt P21917); assay: Agonistic effect was measured by the stimulation of mitogenesis at dopamine D4.2 receptor; assay type: functional; procedure, shortened: as §3
T3 sequence (whole entry): T2 sequence (P21917 whole entry)

D(2) dopamine receptor [5] = target: T4, D(2) dopamine receptor (Homo sapiens, UniProt P14416); assay: Displacement of [3H]spiperone from human Dopamine receptor D2L expressed in CHO cells; assay type: cell-based
T4 sequence (P14416 whole entry): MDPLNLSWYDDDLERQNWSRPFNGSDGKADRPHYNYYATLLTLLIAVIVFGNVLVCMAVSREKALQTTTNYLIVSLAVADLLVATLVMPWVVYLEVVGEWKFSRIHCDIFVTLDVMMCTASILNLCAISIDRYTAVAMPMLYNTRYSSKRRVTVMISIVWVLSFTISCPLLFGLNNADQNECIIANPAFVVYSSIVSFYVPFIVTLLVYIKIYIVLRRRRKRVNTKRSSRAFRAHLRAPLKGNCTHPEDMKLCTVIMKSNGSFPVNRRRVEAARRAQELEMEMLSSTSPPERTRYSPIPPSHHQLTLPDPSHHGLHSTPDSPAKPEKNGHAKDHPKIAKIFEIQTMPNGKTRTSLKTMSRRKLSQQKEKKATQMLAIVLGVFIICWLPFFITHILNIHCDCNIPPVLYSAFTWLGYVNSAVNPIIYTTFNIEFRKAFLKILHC

D(2) dopamine receptor [6] = target: T4, D(2) dopamine receptor; assay: Displacement of [3H]spiperone from human Dopamine receptor D2S expressed in CHO cells; assay type: cell-based; procedure, shortened: as §1
D(1A) dopamine receptor [7] = target: T1, D(1A) dopamine receptor; assay: Displacement of [3H]SCH-23390 from Dopamine receptor D1 of bovine striatal membranes
[8] = target: T3, D(4) dopamine receptor (Homo sapiens); assay: as §2; assay type: functional; procedure, shortened: as §3

T1 sequence (Q95136 whole entry): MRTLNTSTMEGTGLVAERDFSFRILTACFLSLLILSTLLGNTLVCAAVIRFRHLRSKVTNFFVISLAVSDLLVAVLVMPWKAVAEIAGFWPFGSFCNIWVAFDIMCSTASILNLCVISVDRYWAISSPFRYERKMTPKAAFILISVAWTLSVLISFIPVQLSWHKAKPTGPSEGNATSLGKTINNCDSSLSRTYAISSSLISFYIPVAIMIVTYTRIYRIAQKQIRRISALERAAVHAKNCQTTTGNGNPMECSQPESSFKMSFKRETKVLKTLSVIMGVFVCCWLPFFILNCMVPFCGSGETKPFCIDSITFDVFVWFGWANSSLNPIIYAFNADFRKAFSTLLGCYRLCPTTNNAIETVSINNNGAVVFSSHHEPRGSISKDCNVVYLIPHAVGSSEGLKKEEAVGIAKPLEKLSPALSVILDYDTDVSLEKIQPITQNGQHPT

Structure (SMILES) | Ki (D(1A) dopamine receptor [1]) | Ki (D(4) dopamine receptor [2]) | Ki (D(3) dopamine receptor) | EC50 (D(4) dopamine receptor [3]) | Effect [4] | Ki (D(2) dopamine receptor [5]) | Ki (D(2) dopamine receptor [6]) | Ki (D(1A) dopamine receptor [7]) | ED50 [8]
N#Cc1ccc2cc(CN3CCN(c4ccccc4Cl)CC3)[nH]c2c1 | 1.9 µM | 0.0034 µM | 0.92 µM |  |  |  |  |  | 
N#Cc1ccc2[nH]c(CN3CCN(c4ccc(F)cc4)CC3)cc2c1 | 8.6 µM | 0.001 µM | 15 µM | 0.0094 µM | 30% | 28 µM | 19 µM |  | 
N#Cc1ccc2[nH]cc(CN3CCN(c4ccc(Cl)cc4)CC3)c2c1 |  | 0.029 µM | 6.4 µM |  |  | 4.3 µM | 2.6 µM | 0.55 µM | 
N#Cc1ccc2[nH]c(CN3CCN(c4ccccc4Cl)CC3)cc2c1 |  | 0.0014 µM | 1.7 µM |  |  | 2.3 µM | 0.95 µM | 7.5 µM | 
N#Cc1ccc2[nH]c(CN3CCN(c4ccccc4)CC3)cc2c1 |  | 0.00052 µM | 1.7 µM |  | 35% | 3.1 µM | 0.29 µM | 13 µM | 0.0015 µM
N#Cc1ccc2[nH]cc(CN3CCN(c4ccccc4)CC3)c2c1 |  | 0.05 µM | 4.4 µM |  |  | 34 µM | 3.5 µM | 3 µM | 
N#Cc1ccc2[nH]cc(CN3CCN(c4ccc(F)cc4)CC3)c2c1 |  | 0.11 µM | 5.2 µM |  |  | 2.4 µM | 1.8 µM | 0.49 µM | 
N#Cc1ccc2[nH]c(CN3CCN(c4ccc(Cl)cc4)CC3)cc2c1 | 5.3 µM | 0.0021 µM | 13 µM |  |  | 7.9 µM | 7.6 µM |  | 
N#Cc1ccc2[nH]cc(CN3CCN(c4ccc(Cl)c(Cl)c4)CC3)c2c1 |  | 0.022 µM | 0.87 µM |  |  | 0.79 µM | 0.48 µM | 0.45 µM | 
N#Cc1ccc2[nH]cc(CN3CCN(c4ccccc4Cl)CC3)c2c1 |  | 0.017 µM | 0.55 µM |  |  | 1.4 µM | 0.54 µM | 0.51 µM | 
N#Cc1ccc2cc(CN3CCN(c4ccccc4)CC3)[nH]c2c1 | 5.3 µM | 0.0036 µM | 3.1 µM |  |  | 5.6 µM | 2.5 µM |  | 
N#Cc1ccc2[nH]c(CN3CCN(c4ccc(Cl)c(Cl)c4)CC3)cc2c1 | 11 µM | 0.0075 µM | 20 µM |  |  | 43 µM | 36 µM |  | 
N#Cc1ccc2cc(CN3CCN(c4ccc(Cl)c(Cl)c4)CC3)[nH]c2c1 | 0.88 µM | 0.009 µM | 33 µM |  |  | 2 µM | 1.4 µM |  | 
